Measurements pooled from the literature.
Each line is one published result; the experiments were not run side by side.

| Compound | tested on | test | system | conditions | quantity | value |
| --- | --- | --- | --- | --- | --- | --- |
| CC(=O)Nc1cccc(-n2c(=O)n(C3CC3)c(=O)c3c(Nc4ccc(I)cc4F)n(C)c(=O)c(C)c32)c1 | Calu-6 | cell growth or viability, resazurin | – | 390 pM, 72 h | viability | 89.4% |
| CC1=C(C(=O)Nc2ccc3[nH]ncc3c2)C(c2ccc(F)cc2)NC(c2ccc(C(F)(F)F)nc2)=N1 (stereo not shown) | Trypanosoma brucei | parasite growth | – | – | EC50 | 5.01 µM |
| O=c1c2cnccc2nc(/C=C/c2ccc(F)cc2)n1-c1cccc(O)c1 | Enterococcus faecium | microbial growth, broth dilution | NCTC7171 | – | MIC | > 128 µg/mL |
| CCNc1nc(Nc2cc(F)c(C(=O)N3CCOCC3)cc2OC)ncc1C(F)(F)F | MB002 | cell growth or viability | – | 7 days | IC50 | > 10 µM |
| COc1cccc(-n2ncc3c(N/N=C/c4ccc(C(=O)NCCN(C)C)cc4)ncnc32)c1 | Trypanosoma brucei | parasite growth | – | – | EC50 | 0.251 µM |
| COC(=O)Cc1ccc(/C=C/c2nc3ccccc3c(=O)n2-c2cccc(C(=O)O)c2)cc1 | Enterococcus faecium | microbial growth, broth dilution | NCTC7171 | – | MIC | > 128 µg/mL |
| Oc1nc(-c2ccc(C(F)(F)F)cc2)nc2c1CSCC2 | MB002 | cell growth or viability | – | 7 days | IC50 | > 10 µM |
| CC(=O)OCCCn1c(/C=C/c2ccc(C#N)cc2)nc2ccccc2c1=O | Enterococcus faecium | microbial growth, broth dilution | NCTC7171 | – | MIC | > 128 µg/mL |
| CC(C)C[C@H](NC(=O)[C@H](Cc1ccccc1)NC(=O)c1cnccn1)B(O)O | MB002 | cell growth or viability | – | 7 days | IC50 | 0.00313 µM |
| Nc1ncc(-c2cccc(S(N)(=O)=O)c2)c2scc(-c3ccc(F)c(Cl)c3)c12 | Trypanosoma brucei | parasite growth | – | – | EC50 | 10 µM |
| N#Cc1ccc(/C=C/c2nc3ccccc3c(=O)n2-c2cccc(C(=O)NCCO)c2)cc1 | Enterococcus faecium | microbial growth, broth dilution | NCTC7171 | – | MIC | > 128 µg/mL |
| COc1ccccc1-c1cc(/C=C2\C(=O)Nc3ncc(Br)cc32)cc(Br)c1O | Trypanosoma brucei | parasite growth | – | – | EC50 | 2.51 µM |
| CO[C@H]1C[C@@H]2CC[C@@H](C)[C@@](O)(O2)C(=O)C(=O)N2CCCC[C@H]2C(=O)O[C@H]([C@H](C)C[C@@H]2CC[C@@H](O)[C@H](OC)C2)CC(=O)[C@H](C)/C=C(\C)[C@@H](O)[C@@H](OC)C(=O)[C@H](C)C[C@H](C)/C=C/C=C/C=C/1C | MB002 | cell growth or viability | – | 7 days | IC50 | 0.0065 µM |
